Screening results from PubChem BioAssay.
ARFGAP1 inh – rat ARFGAP1 inhibition; Arfgap1-stimulated ARF1 GTP hydrolysis, GDP FP detection; inhibition, % at 16.5 µM; hit rate 0.26% among 360,000;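 active means inhibition above a per-plate limit, mean inhibition of low control wells plus 3 SD, cut at about 25% in these data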;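 further: 0% = DMSO wells with enzyme and 100% = wells lacking Arfgap1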
Target sequence (Q62848 1-136 limits assumed): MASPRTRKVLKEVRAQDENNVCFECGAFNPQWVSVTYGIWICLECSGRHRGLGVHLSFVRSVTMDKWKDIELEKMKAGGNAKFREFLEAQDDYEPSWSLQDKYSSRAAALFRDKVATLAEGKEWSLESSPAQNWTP
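System: truncated rat Arfgap1 GAP domain / Benchmarks: high control wells lacking Arfgap1, low control full reaction with DMSO / Times: compound-enzyme preincubation 20 min, reaction 120 min, detection 60 min, 25 °C / Repeats: one replicate per compound / Also added: human ARF1(Δ1-17)-GTP substrate / Measured by: Tracer-displacement fluorescence polarization with EDTA stop, 620/688 nm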
MsrA inhibitor – bovine MsrA inhibition | purified bovine MsrA, absorbance read-out | AID 651718 | hit rate 0.75% among 360,000 | inhibition, % at 15.5 µM; in the data active means inhibition above about 4.5%;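 further: 0% = vehicle wells with enzyme and 100% = reference inhibitor wells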
ASAP1 GAP inh – inhibitors of human ASAP1 ArfGAP activity. inhibition, % at 16.5 µM. hit rate 0.19% among 360,000. ASAP1-stimulated ARF1 GTP hydrolysis, GDP FP detection. Q9ULH1; in the data active means inhibition above about 25%;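 further: 0% = vehicle with enzyme and substrate and 100% = no enzyme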
Target sequence (Q9ULH1 325-724 limits assumed): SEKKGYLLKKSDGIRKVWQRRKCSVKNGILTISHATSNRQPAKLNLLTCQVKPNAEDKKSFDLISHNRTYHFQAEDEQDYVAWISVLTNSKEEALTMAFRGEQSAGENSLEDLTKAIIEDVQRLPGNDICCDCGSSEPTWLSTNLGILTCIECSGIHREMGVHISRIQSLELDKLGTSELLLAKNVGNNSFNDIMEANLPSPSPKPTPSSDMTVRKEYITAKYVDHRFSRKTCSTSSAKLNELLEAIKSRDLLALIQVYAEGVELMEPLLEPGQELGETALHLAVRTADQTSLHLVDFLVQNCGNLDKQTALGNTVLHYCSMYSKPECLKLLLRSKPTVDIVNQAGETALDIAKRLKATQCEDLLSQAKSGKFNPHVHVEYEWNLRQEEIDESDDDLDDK
bovine MsrA act – activators of bovine methionine sulfoxide reductase A. purified bovine MsrA, absorbance read-out. activation, % at 10.6 µM. hit rate 0.3% among 360,000. AID 602163; in the data active means activation above about 7.5%;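 further: 0% = vehicle and 100% = reference activator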
HGIII-sPLA2 inh – Blocks human group III sPLA2 activity; QFRET BODIPY PC-A2 liposome hydrolysis, fluorescence; inhibition, % at 12.2 µM; hit rate 0.56% among 370,000; AID 743126;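 active means inhibition above mean plus 3 SD of compounds lying within the high and low control bounds, cut at about 19% in these data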;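 further: 0% = median of test compound wells and 100% = no enzyme DMSO wells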
Rev-erbA mod – modulates human Rev-erb alpha binding to DNA | P20393 | Rev-erbα–FITC-DNA binding, fluorescence polarization, 90 min | activity, % at 10 µM | hit rate 0.79% among 370,000 | AID 1259318;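 active means activity above about 14%, limit read from the data; passing the limit was not always enough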;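 further: 0% = DMSO wells with 35 nM protein and 100% = DMSO wells with 750 nM protein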
hGIII sPLA2 conf – human GIII-sPLA2 inhibition, confirmation; shares compounds with HGIII-sPLA2 inh; recombinant hGIII-sPLA2, BODIPY PC-A2 QFRET fluorescence; inhibition, % at 12.2 µM; hit rate 34% among 2,000; AID 743280;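 active means mean inhibition across triplicates above the hit cutoff set in the earlier primary screen, cut at about 19% in these data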;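 further: 0% = enzyme with DMSO and 100% = DMSO wells lacking enzyme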
535nm interf – 535nm fluorescence interference, HGIII-sPLA2 counter-screen. hit rate 8.5% among 2,000. shares compounds with HGIII-sPLA2 inh. inhibition, % at 12.2 µM. BODIPY FL product fluorescence interference, QFRET;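 active means average inhibition above the solvent-only control mean plus 3 SD, cut at about 6% in these data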;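 further: 0% = DMSO with substrate plus product and 100% = DMSO with substrate alone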
* hit, by the source's call. This is a sample that favours compounds with a hit; in the whole collection about 2.7% have one here.

How did Cc1cc2nc[nH]c2cc1[N+](=O)[O-] do in these assays?
ARFGAP1 inh: 4; MsrA inhibitor: 0; ASAP1 GAP inh: 12; bovine MsrA act: -1; HGIII-sPLA2 inh: -2; Rev-erbA mod: 4

What do the screens show for `COc1cc(C(=O)NNC(=S)NC(=O)c2ccccc2C)cc(OC)c1OC`?
ARFGAP1 inh: -1; MsrA inhibitor: 2; ASAP1 GAP inh: 4; bovine MsrA act: -2; HGIII-sPLA2 inh: 26*; Rev-erbA mod: 0; hGIII sPLA2 conf: 25*; 535nm interf: -13

Results for CC(C)(C)S(=O)(=O)N1C[C@@H]2CC/C=C\C/C=C\2[C@H]1CCO ?
ARFGAP1 inh: -1; MsrA inhibitor: -2; ASAP1 GAP inh: -2; bovine MsrA act: -2; HGIII-sPLA2 inh: 7; Rev-erbA mod: -6

How did COC(=O)C(C)(C)ONC(=O)Nc1ccccc1Br do in these assays?
ARFGAP1 inh: 14; MsrA inhibitor: 1; ASAP1 GAP inh: -9; bovine MsrA act: -3; HGIII-sPLA2 inh: 21*; Rev-erbA mod: 7; hGIII sPLA2 conf: -4; 535nm interf: -9

Results for Cc1ccccc1-c1cccc([C@@H]2C[C@H]3C(CN2)CON3C)c1 (stereo partly drawn) ?
ARFGAP1 inh: 16; MsrA inhibitor: 0; ASAP1 GAP inh: 15; bovine MsrA act: -6; HGIII-sPLA2 inh: 3; Rev-erbA mod: 0

How did COc1cccc(-c2cc3c(c4c2ccn4C)C2CCC3C2)c1 (stereo not drawn) do in these assays?
ARFGAP1 inh: -7; MsrA inhibitor: 1; ASAP1 GAP inh: -1; bovine MsrA act: -3; HGIII-sPLA2 inh: 19*; Rev-erbA mod: -4; hGIII sPLA2 conf: -5; 535nm interf: 2

What do the screens show for `O=c1c2cc3cc(Cl)ccc3nc2ncn1CCc1c[nH]c2ccccc12`?
HGIII-sPLA2 inh: -37; Rev-erbA mod: 6

Results for O=C(COC(=O)/C=C/c1ccc(Cl)cc1)NCCC1=CCCCC1 ?
ARFGAP1 inh: 2; MsrA inhibitor: -1; ASAP1 GAP inh: -1; bovine MsrA act: -4; HGIII-sPLA2 inh: 21*; Rev-erbA mod: -2; hGIII sPLA2 conf: -6; 535nm interf: -10

What do the screens show for `CCc1nnc(NC(=O)c2ccc(S(=O)(=O)N3CCc4ccccc4C3)cc2)s1`?
ARFGAP1 inh: -4; MsrA inhibitor: 0; ASAP1 GAP inh: -8; bovine MsrA act: 2; HGIII-sPLA2 inh: 1; Rev-erbA mod: -1

What do the screens show for `O=C1CC(c2ccccc2)CC(O)=C1C=Nc1ccc(Cl)cc1` (stereo not drawn)?
ARFGAP1 inh: 1; MsrA inhibitor: 0; ASAP1 GAP inh: 1; bovine MsrA act: -4; HGIII-sPLA2 inh: -4; Rev-erbA mod: 0

What do the screens show for `CCn1c(C)nc2cc(C(=O)NNC(=S)Nc3ccc(C)cc3)ccc21`?
ARFGAP1 inh: 12; MsrA inhibitor: 1; ASAP1 GAP inh: 3; bovine MsrA act: -3; HGIII-sPLA2 inh: 20*; Rev-erbA mod: -11; hGIII sPLA2 conf: 27*; 535nm interf: 1

How did Cn1c(NC(=S)Nc2ccccc2)nc2ccccc21 do in these assays?
ARFGAP1 inh: 0; MsrA inhibitor: 3; ASAP1 GAP inh: -4; bovine MsrA act: -7; HGIII-sPLA2 inh: 39*; Rev-erbA mod: 16; hGIII sPLA2 conf: 35*; 535nm interf: 6.3*

How did CCNC(=O)N(C)[C@H]1C[C@H]2c3[nH]c4c(-c5cccc(C)c5)cccc4c3CCN2C[C@H]1[C@H](C)O do in these assays?
HGIII-sPLA2 inh: 6; Rev-erbA mod: -3

What do the screens show for `C=CCNS(=O)(=O)c1ccc(OCC(=O)OC)cc1`?
ARFGAP1 inh: -6; MsrA inhibitor: 1; ASAP1 GAP inh: 0; bovine MsrA act: -8; HGIII-sPLA2 inh: 24*; Rev-erbA mod: 1; hGIII sPLA2 conf: 1; 535nm interf: -2

How did Cc1c(C(=O)O)cnc2cc(-c3ccc(Cl)cc3)nn12 do in these assays?
ARFGAP1 inh: 6; MsrA inhibitor: 1; ASAP1 GAP inh: -5; bovine MsrA act: -1; HGIII-sPLA2 inh: 2; Rev-erbA mod: -7

How did c1ccc(CNc2nc(NCC3CC3)nc3cc(-c4ccccc4)sc23)cc1 do in these assays?
ARFGAP1 inh: 4; MsrA inhibitor: -1; ASAP1 GAP inh: 0; bovine MsrA act: -12; HGIII-sPLA2 inh: -2; Rev-erbA mod: 10

What do the screens show for `O=C(Cc1noc2ccccc12)NNC(=S)Nc1ccc(Cl)cc1`?
ARFGAP1 inh: -10; MsrA inhibitor: 1; ASAP1 GAP inh: 12; bovine MsrA act: 0; HGIII-sPLA2 inh: 29*; Rev-erbA mod: 2; hGIII sPLA2 conf: 26*; 535nm interf: 1

How did COC(=O)[C@@]12CCCCC3=C1N(CCC3)C(=O)[C@H]2CC(=O)NCc1cccc(C(F)(F)F)c1 do in these assays?
HGIII-sPLA2 inh: -12; Rev-erbA mod: -2

How did Cc1cc(NS(=O)(=O)c2ccc(N3C(=O)C4C5C=CC(C5)C4C3=O)cc2)nc(C)n1 (stereo not drawn) do in these assays?
ARFGAP1 inh: 8; MsrA inhibitor: -1; ASAP1 GAP inh: 0; bovine MsrA act: 3; HGIII-sPLA2 inh: 21*; Rev-erbA mod: -4; hGIII sPLA2 conf: 0; 535nm interf: -7

Results for O=c1oc2cc(O)ccc2s1 ?
ARFGAP1 inh: 18; MsrA inhibitor: 3; ASAP1 GAP inh: 4; bovine MsrA act: 1; HGIII-sPLA2 inh: 20*; Rev-erbA mod: 1; hGIII sPLA2 conf: 4; 535nm interf: -2

What do the screens show for `c1cc(-c2nnc3n2N=C(c2ccc4c(c2)OCO4)CS3)ccn1`?
HGIII-sPLA2 inh: 22*; Rev-erbA mod: 2; hGIII sPLA2 conf: 0; 535nm interf: -10

Results for CC(=O)NC(c1ccc(Cl)cc1Cl)c1ccc2cccnc2c1O (stereo not drawn) ?
ARFGAP1 inh: -2; MsrA inhibitor: 1; ASAP1 GAP inh: -1; bovine MsrA act: -1; HGIII-sPLA2 inh: 19*; Rev-erbA mod: 2; hGIII sPLA2 conf: 23*; 535nm interf: -9

How did COc1ccc(CSC2=C(C#N)C(=O)NC3(CCCCC3)S2)cc1 do in these assays?
ARFGAP1 inh: 4; MsrA inhibitor: 5; ASAP1 GAP inh: 4; bovine MsrA act: -13; HGIII-sPLA2 inh: -9; Rev-erbA mod: 2

How did Cc1ccc(N=Nc2ccc3ccccc3c2O)cc1 do in these assays?
ARFGAP1 inh: 9; MsrA inhibitor: 0; ASAP1 GAP inh: -14; bovine MsrA act: -3; HGIII-sPLA2 inh: 20*; Rev-erbA mod: 3; hGIII sPLA2 conf: 30*; 535nm interf: 8.3*

Results for CCOC(=O)NC(NC(=S)Nc1ccc(OCC)cc1)C(Cl)(Cl)Cl (stereo not drawn) ?
ARFGAP1 inh: 8; MsrA inhibitor: 0; ASAP1 GAP inh: 10; bovine MsrA act: -3; HGIII-sPLA2 inh: 24*; Rev-erbA mod: -3; hGIII sPLA2 conf: 9; 535nm interf: -5
